According to ChEMBL document CHEMBL5137066, “Discovery of BLU-945, a Reversible, Potent, and Wild-Type-Sparing Next-Generation EGFR Mutant Inhibitor for Treatment-Resistant Non-Small-Cell Lung Cancer” (J Med Chem, 2022):

How the values were obtained:
[1] = target: T1, Epidermal growth factor receptor (Homo sapiens, UniProt P00533, L858R/T790M); assay: Inhibition of N-terminal GST tagged recombinant human EGFR L858R/T790M (669 to end residues) double mutant expressed in baculovirus infected Sf9 insect cells expression system using 5-FAM-EEPLYINSFPAKKK-CONH peptide as substrate preincubated for 10 mins followed by peptide substrate addition in presence of ATP
[2] = (§1) Inhibition of N-terminal GST tagged recombinant human EGFR L858R/T790M/C790S (668 to end residues) triple mutant expressed in baculovirus infected Sf9 insect cells using 5-FAM-EEPLYINSFPAKKK-CONH peptide as substrate preincubated for 10 mins followed by peptide substrate addition in presence of ATP
[3] = target: T2, Epidermal growth factor receptor (Homo sapiens, UniProt P00533); assay: Inhibition of N-terminal GST tagged recombinant wild type human EGFR expressed in baculovirus infected Sf9 insect cells expression system using 5-FAM-EEPLYINSFPAKKK-CONH peptide as substrate preincubated for 10 mins followed by peptide substrate addition in presence of ATP
[4] = target: T1, Epidermal growth factor receptor; assay: Inhibition of EGF stimulated EGFR L858R/T790M double mutant phosphorylation in human NCI-H1975 cells preincubated for 4 to 5 hrs followed by EGF stimulation for 10 mins by AlphaLISA method; type: cell-based
[5] = target: T2, Epidermal growth factor receptor; assay: Inhibition of wild type EGFR in human A-431 cells preincubated for 4 to 5 hrs followed by EGF stimulation for 10 mins by AlphaLISA method; type: cell-based
[6] = Intrinsic clearance in human liver microsomes; type: ADME, Microsome; conditions: for Microsomal intrinsic clearance: microsomes
[7] = as §1, with “ex19del (746 to 750)/ L858R/C790S” for “L858R/T790M/C790S”, “cells expression system” for “cells”
[8] = Clearance in Sprague-Dawley rat at 1 mg/kg, iv; type: ADME, organism-based; conditions: in vivo
Procedure, shortened: (§2)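 Sprague–Dawley rats (n = 3), single IV bolus of 1 mg/kg in 10% DMSO, 10% solutol, 80% of a 20% HP-β-CD solution (in water or in saline, depending on compound). Clearance is plasma clearance after the IV bolus.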

[9] = Half life in Sprague-Dawley rat at 1 mg/kg, iv; type: ADME, organism-based; conditions: in vivo; procedure, shortened: as §2
[10] = Oral bioavailability in Sprague-Dawley rat at 5 mg/kg; type: ADME, organism-based; conditions: in vivo
Procedure, shortened: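 Sprague–Dawley rats (n = 3) received 1 mg/kg IV and 5 mg/kg PO. IV vehicle was 10% DMSO/10% solutol/80% (20% HP-β-CD). PO vehicle was a suspension in 20% solutol in 0.5% MC in water, or a solution matching the IV vehicle, depending on compound.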

[11] = Apparent permeability across apical to basolateral side in MDCK-MDR1 cells; type: ADME, cell-based, Canis lupus familiaris; conditions: dog
[12] = Efflux ratio of apparent permeability in MDCK-MDR1 cells; type: ADME, cell-based, Canis lupus familiaris; conditions: dog
[13] = Intrinsic clearance in human liver microsomes in presence of NADPH; type: ADME, Microsome
Procedure, shortened: (§3)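 Intrinsic clearance measured in isolated liver microsomes of each species with NADPH, expressed in μL/min/mg.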

[14] = Intrinsic clearance in cynomolgus monkey liver microsomes in presence of NADPH; type: ADME, Macaca fascicularis, Microsome; procedure, shortened: as §3
[15] = Intrinsic clearance in human hepatocytes assessed per million cells; type: ADME, cell-based, Hepatocyte
Procedure, shortened: (§4)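 Intrinsic clearance measured in isolated hepatocytes of each species, expressed in μL/min/million cells.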

[16] = Intrinsic clearance in cynomolgus monkey hepatocytes assessed per million cells; type: ADME, cell-based, Macaca fascicularis, Hepatocyte; procedure, shortened: as §4
[17] = Clearance in cynomolgus monkey at 0.5 mg/kg,iv; type: ADME, organism-based, Macaca fascicularis; conditions: in vivo
Procedure, shortened: (§5)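 Cynomolgus monkeys given a single IV bolus of 0.5 mg/kg in 5% DMSO + 5% kolliphor HS 15 + 90% saline. Clearance is plasma clearance after the bolus.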

[18] = Unbound clearance in cynomolgus monkey assessed as clearance/free fraction ratio at 0.5 mg/kg, iv; type: ADME, organism-based, Macaca fascicularis; conditions: in vivo
Procedure, shortened: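 Cynomolgus monkey, 0.5 mg/kg IV bolus in 5% DMSO/5% kolliphor HS 15/90% saline. Unbound clearance = in vivo plasma clearance divided by the free fraction. Free fraction comes from plasma protein binding measured by ultracentrifugation.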

[19] = Half life in cynomolgus monkey at 0.5 mg/kg, iv; type: ADME, organism-based, Macaca fascicularis; conditions: in vivo; procedure, shortened: as §5
[20] = Intrinsic clearance in rat liver microsomes in presence of NADPH; type: ADME, Microsome; procedure, shortened: as §3
[21] = Intrinsic clearance in dog liver microsomes in presence of NADPH; type: ADME, Canis lupus familiaris, Microsome; procedure, shortened: as §3
[22] = Intrinsic clearance in rat hepatocytes assessed per million cells; type: ADME, cell-based, Hepatocyte; procedure, shortened: as §4
[23] = Intrinsic clearance in dog hepatocytes assessed per million cells; type: ADME, cell-based, Canis lupus familiaris, Hepatocyte; procedure, shortened: as §4

T1 sequence (P00533 25-1210 T790M/L858R limits assumed): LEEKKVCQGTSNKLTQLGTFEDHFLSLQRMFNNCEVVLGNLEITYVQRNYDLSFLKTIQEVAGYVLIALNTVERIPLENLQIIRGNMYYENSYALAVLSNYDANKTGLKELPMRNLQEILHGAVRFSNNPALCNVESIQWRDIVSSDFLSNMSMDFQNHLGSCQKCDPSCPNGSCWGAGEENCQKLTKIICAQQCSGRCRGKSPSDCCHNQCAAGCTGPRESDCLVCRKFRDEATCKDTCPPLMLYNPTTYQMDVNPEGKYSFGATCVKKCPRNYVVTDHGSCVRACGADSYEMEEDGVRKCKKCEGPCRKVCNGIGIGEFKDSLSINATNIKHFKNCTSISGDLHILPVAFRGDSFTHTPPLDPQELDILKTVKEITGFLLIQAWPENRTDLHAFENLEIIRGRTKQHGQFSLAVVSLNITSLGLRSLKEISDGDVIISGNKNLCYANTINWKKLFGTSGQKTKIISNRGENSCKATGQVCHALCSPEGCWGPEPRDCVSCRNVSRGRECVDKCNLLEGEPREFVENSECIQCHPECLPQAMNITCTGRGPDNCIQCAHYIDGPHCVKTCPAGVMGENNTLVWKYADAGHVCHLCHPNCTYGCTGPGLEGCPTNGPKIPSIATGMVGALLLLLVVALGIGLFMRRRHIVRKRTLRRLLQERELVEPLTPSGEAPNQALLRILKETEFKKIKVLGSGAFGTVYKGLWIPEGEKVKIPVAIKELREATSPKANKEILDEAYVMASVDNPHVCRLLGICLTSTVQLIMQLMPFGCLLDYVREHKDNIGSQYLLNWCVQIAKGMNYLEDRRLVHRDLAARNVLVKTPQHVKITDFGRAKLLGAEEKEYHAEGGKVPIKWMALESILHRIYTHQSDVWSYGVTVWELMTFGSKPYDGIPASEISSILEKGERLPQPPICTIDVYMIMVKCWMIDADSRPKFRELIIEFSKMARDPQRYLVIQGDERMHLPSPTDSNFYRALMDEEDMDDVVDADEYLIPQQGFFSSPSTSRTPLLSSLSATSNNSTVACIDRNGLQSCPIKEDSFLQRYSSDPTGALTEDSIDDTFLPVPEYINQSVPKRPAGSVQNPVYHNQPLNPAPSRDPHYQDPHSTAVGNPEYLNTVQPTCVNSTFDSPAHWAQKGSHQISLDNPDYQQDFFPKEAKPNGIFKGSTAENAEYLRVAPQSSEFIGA
T2 sequence (P00533 whole entry): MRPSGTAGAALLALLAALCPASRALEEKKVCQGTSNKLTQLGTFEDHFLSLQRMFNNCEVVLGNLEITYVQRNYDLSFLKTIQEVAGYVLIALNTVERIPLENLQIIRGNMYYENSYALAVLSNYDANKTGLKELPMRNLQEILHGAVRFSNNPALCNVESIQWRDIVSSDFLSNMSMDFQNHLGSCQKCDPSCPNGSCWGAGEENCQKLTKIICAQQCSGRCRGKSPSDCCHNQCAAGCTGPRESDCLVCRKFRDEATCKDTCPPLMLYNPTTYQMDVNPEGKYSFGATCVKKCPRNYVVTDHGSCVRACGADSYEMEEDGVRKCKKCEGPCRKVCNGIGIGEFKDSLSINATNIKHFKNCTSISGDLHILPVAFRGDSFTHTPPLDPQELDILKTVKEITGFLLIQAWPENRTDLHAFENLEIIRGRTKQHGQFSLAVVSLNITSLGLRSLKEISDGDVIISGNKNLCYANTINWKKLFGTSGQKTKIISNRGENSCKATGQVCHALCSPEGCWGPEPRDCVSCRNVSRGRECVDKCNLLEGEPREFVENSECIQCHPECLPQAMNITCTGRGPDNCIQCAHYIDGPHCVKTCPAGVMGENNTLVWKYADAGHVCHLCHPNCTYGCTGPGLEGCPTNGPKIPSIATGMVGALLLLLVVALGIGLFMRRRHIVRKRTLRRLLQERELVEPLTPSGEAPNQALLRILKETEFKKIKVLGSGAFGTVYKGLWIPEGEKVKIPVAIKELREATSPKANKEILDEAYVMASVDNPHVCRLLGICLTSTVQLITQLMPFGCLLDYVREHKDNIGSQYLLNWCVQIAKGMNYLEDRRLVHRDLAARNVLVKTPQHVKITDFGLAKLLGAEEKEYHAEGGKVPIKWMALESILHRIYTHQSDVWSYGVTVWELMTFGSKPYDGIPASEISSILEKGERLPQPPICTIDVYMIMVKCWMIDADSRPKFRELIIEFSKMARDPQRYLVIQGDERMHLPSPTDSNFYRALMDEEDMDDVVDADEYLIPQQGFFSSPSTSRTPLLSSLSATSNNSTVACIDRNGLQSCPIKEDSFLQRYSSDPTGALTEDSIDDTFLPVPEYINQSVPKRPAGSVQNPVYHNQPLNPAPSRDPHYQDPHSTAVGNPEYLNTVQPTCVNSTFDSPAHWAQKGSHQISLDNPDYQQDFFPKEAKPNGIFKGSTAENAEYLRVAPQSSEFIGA

Structure (SMILES)	IC50 [1] [nM]	IC50 [2] [nM]	IC50 [3] [nM]	IC50 [4] [nM]	IC50 [5] [nM]	Microsomal intrinsic clearance [6] [µL/min/mg]	IC50 [7] [nM]	further results
CNC(=O)c1cnc(Nc2ccnc(N3CCC(O)CC3)n2)cc1NC(C)C	290	266	> 10000	914	> 25000	4	–	–
COCC1CN(c2ncc(C(C)C)c3cc(Nc4ccnc(N5CC[C@@H](O)[C@@](C)(F)C5)n4)ncc23)C1	11	25	–	40	–	–	24	–
CC(C)c1cnc(N2CC[C@@H]2C)c2cnc(Nc3ccnc(N4CC[C@@H](O)[C@@](C)(F)C4)n3)cc12	106	113	–	210	–	–	110	–
CC(C)c1cnc(N2CC(CS(C)(=O)=O)C2)c2cnc(Nc3ccnc(N4CC[C@@H](O)[C@@](C)(F)C4)n3)cc12	–	–	–	–	–	9.6	–	clearance [8]: 67 mL/min/kg; half-life [9]: 1.6 h; F [10]: 2%
CNC(=O)c1cnc(Nc2ccnc(N3CC[C@@H](O)[C@@H](F)C3)n2)cc1NC(C)C	99	105	> 10000	420	> 25000	9.1	–	–
CC(C)c1cnc(N2CCCC2)c2cnc(Nc3ccnc(N4CC[C@@H](O)[C@@](C)(F)C4)n3)cc12	–	21.5	–	52	–	65	23	–
CC(C)c1cnc(N2CC[C@H]2C)c2cnc(Nc3ccnc(N4CC[C@@H](O)[C@@](C)(F)C4)n3)cc12	0.3	–	7290	7	9960	80	0.8	–
CC(C)c1ncc(N2CC[C@H]2C)c2cnc(Nc3ccnc(N4CC[C@@H](O)[C@@](C)(F)C4)n3)cc12	2.2	9	3420	23	–	159	6	–
CC(C)c1ccc(N2C[C@H](O)[C@H]2C)c2cnc(Nc3ccnc(N4CC[C@@H](O)[C@@](C)(F)C4)n3)cc12	0.5	7.5	2220	19	–	17	5.5	–
CO[C@@H]1[C@H](O)CN(c2nccc(Nc3cc4c(C(C)C)ccc(N5C[C@H](CS(C)(=O)=O)[C@H]5C)c4cn3)n2)CC1(F)F	0.7	–	810	2.6	191	–	–	Papp [11]: 8 10^-6 cm/s; efflux ratio [12]: 2; CLH [13]: 19 µL/min/mg; CLH [14]: 25 µL/min/mg; CLH [15]: 16 µL/min; CLH [16]: 49 uL/min/10^6 cells; clearance [17]: 9.1 mL/min/kg; Ratio [18]: 294; half-life [19]: 4.5 h
CC(C)c1nnc(N2CC[C@H]2C)c2cnc(Nc3ccnc(N4CC[C@@H](O)[C@@](C)(F)C4)n3)cc12	16	12.7	8170	25	–	96	9.6	–
CC(C)c1ccc(N2C[C@H](CS(C)(=O)=O)[C@H]2C)c2cnc(Nc3ccnc(N4CC[C@@H](O)[C@@](C)(F)C4)n3)cc12	–	–	–	–	–	–	–	Papp [11]: 9 10^-6 cm/s; clearance [8]: 25 mL/min/kg; half-life [9]: 1.3 h; F [10]: 50%; CLH [13]: 7.2 µL/min/mg; CLH [20]: 43 µL/min/mg; CLH [21]: 20 µL/min/mg; CLH [14]: 55 µL/min/mg; CLH [15]: 41 µL/min; CLH [22]: 33 µL/min; CLH [23]: 21 µL/min; clearance [17]: 31.8 mL/min/kg; half-life [19]: 2.9 h
CNc1ncc(C(C)C)c2cc(Nc3ccnc(N4CC[C@@H](O)[C@@H](F)C4)n3)ncc12	50	46	> 10000	67	> 25000	–	–	microsomal CLint ([6]; liver microsomes, read-out: CLH): 19.1 µL/min/mg
CC(C)c1cnc(N2CCC2)c2cnc(Nc3ccnc(N4CC[C@@H](O)[C@@](C)(F)C4)n3)cc12	2.1	12	–	20	8670	106	9.1	–
CC(C)c1cnc(N2C[C@H](CS(C)(=O)=O)[C@H]2C)c2cnc(Nc3ccnc(N4CC[C@@H](O)[C@@](C)(F)C4)n3)cc12	0.2	–	270	1.7	781	–	–	Papp [11]: 5 10^-6 cm/s; efflux ratio [12]: 16
CC(C)c1cnc(N2CC(C#N)C2)c2cnc(Nc3ccnc(N4CC[C@@H](O)[C@@](C)(F)C4)n3)cc12	–	5.3	3400	17	–	85	4.8	–
COC1CN(c2ncc(C(C)C)c3cc(Nc4ccnc(N5CC[C@@H](O)[C@@](C)(F)C5)n4)ncc23)C1	3.4	7.2	–	24	–	91	6.3	–
CNc1ncc(C(C)C)c2cc(Nc3ccnc(N4CC[C@@H](O)[C@@](C)(F)C4)n3)ncc12	–	–	–	–	–	31	–	–
CC(C)c1cnc(N2CC(O)C2)c2cnc(Nc3ccnc(N4CC[C@@H](O)[C@@](C)(F)C4)n3)cc12	3.6	11	5520	41	–	43	8.1	–
CC(C)c1ccc(N2CC(CS(C)(=O)=O)C2)c2cnc(Nc3ccnc(N4CC[C@@H](O)[C@@](C)(F)C4)n3)cc12	–	–	–	–	–	–	–	Papp [11]: 17 10^-6 cm/s; clearance [8]: 20 mL/min/kg; half-life [9]: 3 h; F [10]: 85%
CC(C)c1cnc(N2C[C@H](O)[C@H]2C)c2cnc(Nc3ccnc(N4CC[C@@H](O)[C@@](C)(F)C4)n3)cc12	–	–	–	–	–	25	–	–
CC(C)c1ncc(N2C[C@H](O)[C@H]2C)c2cnc(Nc3ccnc(N4CC[C@@H](O)[C@@](C)(F)C4)n3)cc12	1.8	10	4190	13	–	45	8.1	–
CC(C)c1cnc(N2CC(C(=O)N(C)C)C2)c2cnc(Nc3ccnc(N4CC[C@@H](O)[C@@](C)(F)C4)n3)cc12	–	–	–	–	–	102	–	–
CC[C@]1(F)CN(c2nccc(Nc3cc4c(C(C)C)ccc(N5C[C@H](CS(C)(=O)=O)[C@H]5C)c4cn3)n2)CC[C@H]1O	0.5	0.4	761	1.8	709	–	–	Papp [11]: 6 10^-6 cm/s; efflux ratio [12]: 4; CLH [13]: 5.9 µL/min/mg; CLH [14]: 192 µL/min/mg; CLH [15]: 48 µL/min; CLH [16]: 204 uL/min/10^6 cells
CNC(=O)C1CN(c2ncc(C(C)C)c3cc(Nc4ccnc(N5CC[C@@H](O)[C@@](C)(F)C5)n4)ncc23)C1	1	1.1	–	32	–	–	3.4	–
CC(C)c1ccc(N2C[C@H](CS(C)(=O)=O)[C@H]2C)c2cnc(Nc3ccnc(N4CC[C@@](C)(O)[C@@H](F)C4)n3)cc12	0.4	0.5	1090	3.8	1210	–	–	Papp [11]: 5 10^-6 cm/s; efflux ratio [12]: 3; CLH [13]: 5.1 µL/min/mg; CLH [14]: 23 µL/min/mg; CLH [15]: 3.2 µL/min; CLH [16]: 1.5 uL/min/10^6 cells; clearance [17]: 8.8 mL/min/kg; Ratio [18]: 170; half-life [19]: 4.8 h
